Sampled rows, rich in hits. Any-hit rate of the full collection: about 3.1%.
rRNA inh HTS: reduced GFP signal of wild-type E. coli, primary screen, bacterial rRNA inhibitor project, GFP/RFP fluorescence, OD600, single point; E. coli WT GFP vs humanized-ribosome RFP mutants, 24 h; hits give low values; DMSO median 0, no signal -100; GFP signal change (wild-type ribosome), % (test concentration not listed); 350,000 compounds, 1.6% hits; AID 720706, 2013;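 active = significant combined selectivity score with lowered wild-type GFP, culture density cut under 30%, mutant RFP and density less affected; inactive = any of these conditions unmet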
S100A4 inh HTS: inhibitors of S100A4-myosin IIA peptide binding, primary screen, biochemical, fluorescence polarization, TAMRA-MyoIIA peptide; inhibition, % at 10.7 µM; Protein S100-A4 (Homo sapiens), P26447; 360,000 compounds, 0.14% hits; AID 652163, 2013;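 active = mean inhibition of at least 70% across replicates, with every replicate also reaching that level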
Target sequence (P26447 whole entry, looked up): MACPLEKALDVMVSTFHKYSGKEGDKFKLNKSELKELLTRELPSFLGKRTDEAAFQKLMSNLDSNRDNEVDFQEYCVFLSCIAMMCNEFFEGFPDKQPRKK
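System – human S100A4 monomer protein, biochemical binding assay · Buffer or medium – Calcium-containing HEPES buffer, pH 7.2 · Timing – 5 min between mix addition and reading · Also added – TAMRA-labelled myosin IIA heavy-chain peptide probe, 5 nM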
SIRT5 block: SIRT5 desuccinylase inhibitors, primary screen, biochemical, fluorescence imaging, single point, set 5; NAD-dependent protein deacylase sirtuin-5, mitochondrial (Homo sapiens), Q9NXA8; Purified SirT5, succinyl-peptide AMC, trypsin-coupled fluorescence; inhibition, % at 15 µM; 330,000 compounds, 1.1% hits; AID 652115, 2013; in the data active = inhibition above about 15%
Target sequence (Q9NXA8 whole entry, looked up): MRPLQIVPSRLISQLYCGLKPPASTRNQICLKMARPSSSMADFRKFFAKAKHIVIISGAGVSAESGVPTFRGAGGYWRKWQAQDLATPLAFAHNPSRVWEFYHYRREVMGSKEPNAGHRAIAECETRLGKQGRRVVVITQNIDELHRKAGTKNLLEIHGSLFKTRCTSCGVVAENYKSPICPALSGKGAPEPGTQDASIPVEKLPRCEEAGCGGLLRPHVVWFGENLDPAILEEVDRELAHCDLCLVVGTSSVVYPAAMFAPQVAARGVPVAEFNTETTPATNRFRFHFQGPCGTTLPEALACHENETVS
ERAP1 inh: human ERAP1 aminopeptidase inhibitors, primary screen, biochemical, single point, plate reader; recombinant ERAP1, Leu-AMC fluorescence, 60 min; 340,000 compounds, 0.15% hits; Endoplasmic reticulum aminopeptidase 1 (Homo sapiens), Q9NZ08; inhibition, % at 10.7 µM;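 active = mean replicate inhibition of at least 30%, or all replicates individually reaching that 30% level; inactive = mean below 30% and not every replicate reaching it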;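 note: 0% = neutral control wells and 100% = L-leucinethiol positive control wells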
F508del corr: F508del CFTR correction, initial screen, CFBE line, single point; 350,000 compounds, 0.36% hits; CFBE cells, YFP halide quenching; stimulated with forskolin plus potentiator P3; % fluorescence drop versus neutral controls; activity (quench increase), % at 7.58 µM;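 active = mean added fluorescence quench of at least 8% versus neutral control, with both replicates also reaching 8%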;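 note: cells transiently co-express mutant CFTR-F508del with the halide-sensitive YFP; corrector assay measuring rescue of mutant channel to the surface after 24 h compound exposure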
* marks the source's active call; other numbers are inactive results; · = no result given.

SMILES	rRNA inh HTS	S100A4 inh HTS	SIRT5 block	ERAP1 inh	F508del corr
COc1ccccc1-c1ccc2c(c1)O[C@@H](CN(C)Cc1ccc3c(c1)OCO3)[C@H](C)CN([C@@H](C)CO)S2(=O)=O	-3	1	23*	-2	-2
Cc1ccc(-c2ccc3c(c2)O[C@@H](CN(C)Cc2ccccn2)[C@H](C)CN([C@@H](C)CO)S3(=O)=O)cc1	-17	-7	19*	-2	3
c1ccc(CSc2nnc(Cc3ccccc3)o2)cc1	-31*	27	-4	0	2
COc1ccc(CCNC(=O)COC(=O)Cc2ccccc2[N+](=O)[O-])cc1	0	6	1	-3	1
CNC(=S)N/N=C/c1c(C)nn(-c2cccc(Cl)c2)c1Cl	-1	0	0	0	0
C/C=C/c1ccc([C@H]2[C@@H](CO)N(S(C)(=O)=O)C23CN(C(=O)CC)C3)cc1	2	4	1	-1	-2
CC(C)(C)c1[nH]nc2c1C(c1ccco1)C(C#N)=C(N)O2 (stereo not given)	8	-4	1	-2	-1
CCOc1ccc(NC(=O)Cn2c(=O)n(CC3CCCO3)c(=O)c3ccccc32)cc1 (stereo not given)	10	-2	15*	·	-1
C[C@H]1CCCCO[C@@H](CN(C)Cc2ccc(C(F)(F)F)cc2)[C@@H](C)CN([C@@H](C)CO)C(=O)c2cc(NS(=O)(=O)c3ccc(Cl)cc3)ccc2O1	0	-9	16*	1	2
Cc1ccc(S(=O)(=O)/N=C(/Nc2c(C)cccc2C)c2ccccc2)cc1	-36*	-5	-1	-5	2
C[C@H](CO)N1C[C@H](C)[C@@H](CN(C)Cc2ccncc2)Oc2ccc(NC(=O)Cc3ccccc3)cc2C1=O	-1	-5	1	-3	0
COc1cccc(CNC(=O)C[C@H]2CC[C@H]3[C@H](COc4ccc(NS(=O)(=O)c5ccccc5F)cc4C(=O)N3C)O2)c1	-5	11	20*	1	-2
O=C(C[C@@H]1C=C[C@H](NC(=O)Nc2ccc3c(c2)OCO3)[C@@H](CO)O1)NCc1ccc(Cl)cc1	-1	-12	1	7	-1
O=S(=O)(Nc1cccc(-c2cn3c(n2)SCC3)c1)c1ccccc1	-2	-6	-1	46*	0
Cc1ccccc1N1CCN(S(=O)(=O)c2cccs2)CC1	-31	-1	1	0	0
CNC(=O)C(=O)Nc1ccc2c(c1)N(S(=O)(=O)c1cccs1)CCC2	-2	-1	-5	5	-3
CC(C)NC(=O)Nc1cccc2c1O[C@H](CN(C)S(=O)(=O)c1ccccc1)[C@H](C)CN([C@@H](C)CO)C2=O	4	12	-7	0	3
CC(C)NC(=O)N(C)C[C@H]1Oc2ccc(NC(=O)NC3CCCCC3)cc2CC(=O)N([C@@H](C)CO)C[C@H]1C	2	7	-6	0	-2
O=C1NC[C@H](CCCCN2C[C@H](Cc3ccccc3)N(CC3CCCCC3)C(=O)C2=O)N(CCc2ccc(O)cc2)C1=O	-21*	-6	2	-14	0
Cc1ccc(S(=O)(=O)N2C[C@@H](C)[C@]3(C2)[C@H](O)[C@H](OC(=O)NCc2ccco2)C[C@H]2C(=O)N(c4ccccc4)C(=O)[C@H]23)cc1	7	21	22*	-1	-4
C[C@@H]1CN([C@@H](C)CO)C(=O)c2cc(-c3cncnc3)cnc2O[C@@H]1CN(C)C(=O)Cc1cccnc1	5	-10	1	-7	2
Cc1ccc(NCc2nnc(SCC(N)=O)o2)c(C)c1	14	1	-4	6	0
Cc1ccc(-c2ccc([C@H]3[C@@H](CO)N4CCCCN(S(=O)(=O)c5cccc(C)c5)C[C@H]34)cc2)cc1	·	0	19*	0	-2
O=C(N[C@@H]1CC[C@H](CCn2cc(-c3cccnc3)nn2)O[C@@H]1CO)c1ccccc1F	1	37	6	-1	2
COCCN(Cc1cc2cc3c(cc2nc1Cl)OCO3)C(=O)Nc1ccc(OC)cc1	17	-1	-3	5	-1
SMILES	rRNA inh HTS	S100A4 inh HTS	SIRT5 block	ERAP1 inh	F508del corr
CN1c2ccc(Br)cc2[C@@H]2[C@@H](CCN2C(=O)C2CCCCC2)[C@@H]1CO	-37	2	3	0	4
N#C/C(=C\c1ccccn1)c1nc2ccccc2s1	-20	3	0	0	41*
CC(=O)NC(=S)Nc1cccc2c(C)cc(C)nc12	11	-7	-2	-3	-1
COCC(=O)N(C[C@H]1N[C@H](CO)[C@@H]1c1ccc(-c2cncnc2)cc1)C(C)C	1	8	-1	2	2
COC(=O)[C@@]1(Cc2ccccc2)[C@H]2C(=O)N(Cc3ccccc3)C(=O)[C@H]2[C@H]2CN=C(SCc3ccccc3)N21	-13	-4	-5	0	2
COc1ccc(S(=O)(=O)N2CCN(CCOc3ccccc3Cl)CC2)cc1OC	-7	15	0	2	17*
CCC(=O)N1[C@H](CO)[C@@H](c2ccc(/C=C/c3ccccc3)cc2)C12CN(S(C)(=O)=O)C2	1	1	-4	5	-1
C=CCN1Cc2ccccc2[C@H]2OC(c3ccc(OCCCO)cc3)=N[C@@]2(CCC(=O)OC(C)(C)C)C1=O	·	-12	9	1	0
NC(=O)c1cc(Cl)ccc1OCC(=O)NC1CC1	4	-2	0	2	9.0*
COc1ccc(/C=C/C(=O)Nc2ccccc2F)cc1S(=O)(=O)N1CCOCC1	-20*	1	-3	2	-2
Cc1cccc(C2C3=C(Nc4[nH]n(-c5ccccc5)c(=O)c42)c2ccccc2C3=O)c1 (stereo not given)	-38*	4	6	7	·
O=C(NCCCN1CCCC1=O)c1cc(-c2ccc(F)cc2)nc2ccccc12	-20*	3	·	-4	5
O=C(C[C@H]1CC[C@H]2[C@@H](COC[C@H](O)CN2S(=O)(=O)c2cccc(Cl)c2)O1)Nc1ccc(-c2ccccc2)cc1	4	-5	12	0	3
CCOC(=O)[C@]12Cc3c(cc(OC)c(OC)c3OC)[C@H]1N(CCC(=O)OC)C(=O)c1cc(OC)ccc12	-24*	2	6	-1	3
C[C@@H](O)CNC(=O)c1[nH]cnc1C(=O)Nc1cccc(Cl)c1	3	-6	-4	0	3
Cc1ccc(S(=O)(=O)N(C)C[C@@H]2Oc3ccc(N(C)C)cc3CC(=O)N([C@H](C)CO)C[C@@H]2C)cc1	-2	-10	5	0	3
O=C(Nc1ccccc1F)N[C@H]1CC[C@@H](CCNC(=O)C2CCCCC2)O[C@@H]1CO	-4	17	3	-4	1

Bioassay records deposited in PubChem BioAssay by Broad Institute.
